High-throughput results: PubChem, Johns Hopkins Ion Channel Center
KCNK9 inh: blocks the human KCNK9 two-pore domain potassium channel; Q9NPC2; HEK293 KCNK9, FluxOR thallium flux fluorescence; stronger effect = lower value; B-score at 10 µM; 310,000 compounds, 1.2% hits; AID 488922;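 active = ratio B-score over 3 SD below the library mean, with starting fluorescence within 5 SD of its mean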;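 also: negative B-score means less thallium flux so channel inhibition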
Target sequence (Q9NPC2 whole entry, looked up, the tested form may be a part): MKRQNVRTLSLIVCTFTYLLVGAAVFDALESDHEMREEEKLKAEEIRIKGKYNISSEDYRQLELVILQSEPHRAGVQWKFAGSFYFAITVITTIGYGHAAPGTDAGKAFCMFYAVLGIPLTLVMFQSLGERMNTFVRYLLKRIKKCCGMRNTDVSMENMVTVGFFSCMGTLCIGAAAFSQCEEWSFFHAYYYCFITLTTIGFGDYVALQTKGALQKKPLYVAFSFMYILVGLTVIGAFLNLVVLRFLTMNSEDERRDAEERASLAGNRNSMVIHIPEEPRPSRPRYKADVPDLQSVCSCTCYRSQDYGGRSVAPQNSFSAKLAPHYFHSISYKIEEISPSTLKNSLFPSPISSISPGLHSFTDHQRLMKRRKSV
KCNQ1 inh: human KCNQ1 channel inhibition | P51787 | CHO-K1 KCNQ1, FluxOR thallium flux fluorescence; stronger effect = higher value | B-score at 10 µM | 310,000 compounds, 1.3% hits | AID 2642;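 active = compounds whose thallium flux B-score, printed positive for inhibition, exceeds three library SD while starting fluorescence stays within three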;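 also: channel opened by potassium depolarization with thallium stimulus after 20 min compound exposure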
KCNQ1 act: potentiates or activates the human KCNQ1 potassium channel; AID 2648; P51787; B-score at 10 µM; 310,000 compounds, 0.35% hits; CHO-K1 KCNQ1, thallium flux FluxOR fluorescence; stronger effect = higher value;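 active = fluorescence ratio B-score, a plate-corrected score, at least three library SD, with initial intensity B-score within 5 SD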
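Material: CHO-K1 cells stably expressing KCNQ1. Medium: assay buffer for compound exposure, DMSO matched across wells. Reagent: K+/Tl+ depolarizing stimulus. Compound dosing: single-concentration screen. Times: 37 °C overnight plating, 90-min dark dye load, 20-min compound pretreatment. Technique: FluxOR Tl+ flux fluorescence.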
Kir21 inh: Kir2.1 (mouse) channel inhibition; 310,000 compounds, 0.85% hits; B-score at 10 µM; HEK293-Kir2.1, FluxOR thallium flux fluorescence; stronger effect = lower value;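 active = fluorescence ratio B-score at or below minus 3 SD of library scores, with starting-brightness B-score within 2 SD, cut at about -4.2 in these data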;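 also: channel flux triggered by added potassium and thallium sulfate stimulus; B-score of peak minus minimum fluorescence over baseline after thallium stimulus; more negative B-score means stronger Kir2.1 block with less thallium influx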
KCNK3 inh: human KCNK3 channel inhibition, primary screen. O14649. CHO-KCNK3 thallium flux, FluxOR fluorescence; stronger effect = lower value. B-score at 10 µM. 340,000 compounds, 0.84% hits. AID 602410;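 active = B-score under library mean minus 4 SD, starting fluorescence ratio at most library mean plus 5 SD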;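 also: more negative B-score means stronger inhibition of thallium flux through KCNK3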
Target sequence (O14649 whole entry, looked up): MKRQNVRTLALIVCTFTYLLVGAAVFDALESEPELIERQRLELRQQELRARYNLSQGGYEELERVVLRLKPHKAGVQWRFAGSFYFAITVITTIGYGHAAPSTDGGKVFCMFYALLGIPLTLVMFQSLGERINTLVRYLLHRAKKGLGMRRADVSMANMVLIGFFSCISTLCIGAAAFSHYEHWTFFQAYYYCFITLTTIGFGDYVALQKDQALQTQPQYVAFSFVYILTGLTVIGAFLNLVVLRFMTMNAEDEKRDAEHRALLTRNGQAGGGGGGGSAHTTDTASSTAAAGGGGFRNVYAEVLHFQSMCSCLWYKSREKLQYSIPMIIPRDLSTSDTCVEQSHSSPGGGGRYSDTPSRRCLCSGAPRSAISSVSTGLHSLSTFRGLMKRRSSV
hERG protect: hERG (human) protection from proarrhythmic block; CHO-hERG, FluxOR thallium flux, dofetilide IC70 present; activation (rescue from dofetilide block), less the hit threshold, % at 10 µM; 310,000 compounds, 0.51% hits; AID 1511;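 active = activation above the mean of controls blocked by dofetilide plus 5 SD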;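 also: thallium influx through hERG after potassium depolarization seen as dye fluorescence rise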
KCNQ1 block val: reconfirmed blocker of the human KCNQ1 potassium channel. shares compounds with KCNQ1 inh. KCNQ1 cell line, FluxOR thallium flux fluorescence. inhibition, % at 10 µM. 1,600 compounds, 93% hits. AID 588353;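 active = primary screen active, with duplicate mean exceeding buffer control mean plus 3 SD of buffer wells, cut at about 28% in these data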;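 also: 0% = buffer control ratio and 100% = XE991 inhibitor control ratio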
CHO Tl flux: activity in parental CHO cells lacking KCNQ1; 1,600 compounds, 21% hits; parental CHO-K1, FluxOR thallium flux fluorescence ratio; stronger effect = lower value; zero means no signal rise above baseline; AID 588366; fluorescence ratio (Tl flux) at 10 µM; shares compounds with KCNQ1 inh;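 active = mean of duplicate thallium-flux fluorescence ratios in parental host cells more than 5 SD below the buffer control mean, cut at about 0.38 in these data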;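 also: ratio is peak minus minimum fluorescence divided by baseline fluorescence; actives read low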
KCNQ1 ephys val: confirmation of human KCNQ1 potassium channel inhibitors by electrophysiology. shares compounds with KCNQ1 inh. KCNQ1-CHO cells, automated patch clamp current. calls only at 10 µM. 490 compounds, 20% hits;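 active = KCNQ1 current drop exceeding 3 SD of negative control wells, seen in both duplicate runs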;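 also: steady state current during a 2 s step from -80 to +40 mV; negative values mean current inhibition and positive values mean potentiation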
KCNQ2 inh: KCNQ1 inhibitor that also blocks rat KCNQ2 channel | shares compounds with KCNQ1 inh | KCNQ2 cells, FluxOR thallium flux fluorescence | inhibition, % at 10 µM | 1,600 compounds, 71% hits | AID 651746;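 active = mean percent inhibition of the KCNQ2 thallium signal more than 5 SD above the buffer-only control wells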;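 also: KCNQ2 expressed in CHO cells; 0% = buffer control wells and 100% = XE-991 inhibitor control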
KCNQ1 KCNE1 spec: selectivity of KCNQ1 inhibitors: inhibition of human KCNQ1/KCNE1 channel; AID 652147; inhibition, % at 10 µM; KCNQ1/KCNE1 cells, FluxOR thallium flux fluorescence; shares compounds with KCNQ1 inh; 1,600 compounds, 77% hits;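 active = mean percent inhibition of duplicate wells above the buffer-only control mean plus 3 SD of those controls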;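 also: 0% = buffer only wells and 100% = XE-991 inhibitor control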
The depositor's hits bear a star; i = inactive; . = no result given; + = active, no number. A selection: hits, their analogues and other compounds. The true share with any hit is near 3.8%.

SMILES	KCNK9 inh	KCNQ1 inh	KCNQ1 act	Kir21 inh	KCNK3 inh	hERG protect	KCNQ1 block val	CHO Tl flux	KCNQ2 inh	KCNQ1 KCNE1 spec	others
O=C(/C=C/c1cccc([N+](=O)[O-])c1)NCCSc1ccccc1	i	i	i	-0.06	i	-11.1	.	.	.	.
c1ccc(-c2nc(N3CCOCC3)sc2-c2ccccc2)cc1	i	8*	i	1.18	i	-7.5	99.0*	0.411	99.7%*	162.5%*	KCNQ1 ephys val=i
O=C(NCc1ccc(Cl)cc1)C1CCN(C(=O)c2ccc(Cl)cc2)CC1	.	.	.	.	i	.	.	.	.	.
Cc1ccc(NC(=O)CSc2nnc3ccc(-c4ccncc4)nn23)cc1	i	i	i	0.44	i	-3.1	.	.	.	.
CC(C)Cn1c(N)c(C(=O)COC(=O)CCc2nc3ccccc3s2)c(=O)n(C)c1=O	i	8*	i	-0.78	i	-20.1	132.5*	0.437	84.0%*	96.5%*	KCNQ1 ephys val=i
CCn1c(C)c(C)c2cc(C(=O)N3CCc4ccccc4C3)ccc21	i	7*	i	0.78	i	-7.6	114.0*	0.381	113.0%*	62.0%*	KCNQ1 ephys val=i
COc1ccc(CC(=O)OC(C)C(=O)NC2CCCCC2C)cc1 (stereo not drawn)	.	.	.	.	i	.	.	.	.	.
CC(C)(C)c1nc(N2CCN(C(=O)c3ccco3)CC2)c2nnn(Cc3ccccc3)c2n1	i	7*	i	0.53	i	-9.4	118.5*	0.39	105.3%*	131.5%*	KCNQ1 ephys val=i
O=C(Nc1ccncc1)Nc1ccc(Cl)cc1	i	7*	i	0.37	i	-16.2	28.0*	0.541	i	i
COc1ccc(C(=O)C2CCCN(C(=O)c3ccc(F)cc3)C2)cc1OC (stereo not drawn)	i	i	i	0.04	i	-12.2	.	.	.	.
S=C(NCCc1ccccc1)Nc1cccc2cnccc12	i	7*	i	0.58	i	-15.7	29.0*	0.542	i	i
CCOC(=O)c1ccc(NC(=O)c2cccc(S(=O)(=O)N3c4ccccc4CC3C)c2)s1 (stereo not drawn)	i	7*	i	-0.06	i	-10.8	89.0*	0.468	i	109.5%*	KCNQ1 ephys val=i
O=C(Nc1ccc(OC(F)(F)F)cc1)Nc1cccnc1	i	6*	i	1.87	i	-7.2	40.5*	0.477	i	i
Cc1ccsc1C(=O)OCc1csc(-c2ccccc2)n1	-7.79*	7*	i	0.93	i	-12.0	145.5*	0.407	126.7%*	+	KCNQ1 ephys val=i
O=C1COc2ccc(C(=O)NCc3ccc4c(c3)OCO4)cc2N1	i	7*	i	1.27	i	-11.1	103.5*	0.484	86.3%*	112.5%*	KCNQ1 ephys val=+
CC1CCN(CCCOc2ccc(Cl)cc2Br)CC1	i	6*	i	-4.46*	i	-15.8	41.5*	0.484	i	i
O=C(NCCCN1CCOCC1)c1ccc(/C=C2\Oc3ccccc3N(Cc3ccccc3F)C2=O)cc1	i	i	i	1.14	i	-12.4	.	.	.	.
CC(NCC(=O)Nc1cc(S(=O)(=O)N2CCOCC2)ccc1Cl)c1ccc(Cl)cc1Cl (stereo not drawn)	i	7*	i	0	i	-12.7	70.0*	0.431	60.3%*	91.5%*
Cc1cccc(C)c1OCc1cc(C(=O)N2CCC(C3CCCCC3)C2)no1 (stereo not drawn)	i	7*	i	-0.44	i	-7.3	69.0*	0.444	i	109.5%*
O=C(NC(=S)Nc1ccc(Br)c(Cl)c1)C1CC1	i	i	i	0.51	i	-8.7	.	.	.	.
COc1ccc(-c2nn(-c3ccccc3)cc2C(=O)NC2CCCCC2C)cc1 (stereo not drawn)	i	i	i	-0.41	i	-9.4	.	.	.	.
O=C(Nc1ccccc1N1CCCCC1)c1ccccc1F	i	6*	i	0.11	i	-6.5	102.0*	0.369*	75.7%*	143.5%*
O=S(=O)(c1ccccc1)N1CCN(Cc2c(O)ccc3ccccc23)CC1	.	.	.	.	i	.	.	.	.	.
FC(F)(F)c1ccc(NC(=S)NC2CCCCC2)cc1	i	7*	i	0.71	i	-9.7	65.0*	0.518	59.3%*	37.0%*
CCSc1nnc(-c2sc3nnc(-c4ccccc4)c(-c4ccccc4)c3c2N)o1	i	14*	i	-0.63	i	-27.0	+	0.138*	i	i
SMILES	KCNK9 inh	KCNQ1 inh	KCNQ1 act	Kir21 inh	KCNK3 inh	hERG protect	KCNQ1 block val	CHO Tl flux	KCNQ2 inh	KCNQ1 KCNE1 spec	others
Cc1ccc(C(=O)O/N=C/c2c(Cl)n(C)c3ccccc23)cc1	i	i	i	-0.91	i	-0.5	.	.	.	.
O=C(Nc1cc(Cl)cc(Cl)c1)C(c1ccccc1)N1CCCCC1 (stereo not drawn)	i	8*	i	0.57	i	-8.1	120.5*	0.363*	122.3%*	114.0%*
Cc1ccc(NC(=O)c2sc3nc(C)nc(N4CCN(c5ccccn5)CC4)c3c2C)c(C)c1	i	8*	i	0.54	i	-12.9	84.5*	0.465	97.3%*	98.5%*
CC1(C)Nc2ccccc2C(=O)N1c1ccccc1	i	i	i	-0.09	i	-6.7	.	.	.	.
CC1CCc2c(sc3nc(C(C)(C)C)nc(N4CCN(C(=O)CCl)CC4)c23)C1 (stereo not drawn)	i	11*	i	-1.11	i	-4.8	109.5*	0.408	128.0%*	156.0%*	KCNQ1 ephys val=i
Cc1ccccc1Nc1nc(N)nc(COC(=O)c2c(C)noc2C)n1	.	.	.	.	i	.	.	.	.	.
Cc1[nH]c(SCC(=O)c2c(N)n(C)c(=O)n(C)c2=O)nc1Cc1ccccc1	.	.	.	.	i	.	.	.	.	.
O=C(C1=C[C@@H](c2ccc(Br)cc2)C[C@@H](OCc2ccc(CO)cc2)O1)N1CCN(Cc2ccccc2)CC1	i	i	i	-0.56	i	-10.0	.	.	.	.
